Assay outcomes: PubChem, several laboratories
Ins promoter up: insulin promoter activators in MIN6 cells, imaging, high-content screening, mouse beta cells; MIN6 insulin promoter-GFP reporter; stronger effect = higher value; z-score at 5 µM; hit rate 0.3% among 190,000; AID 1625, 2009;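 active = z-score above 3 at 5 µM with at least 500 cells counted in the well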
PERK inh: block of dimerizer-induced PERK translation repression, primary screen, PERK inhibitor project, CHO PERK-DD cells, SEAP luminescence, HTS; Eukaryotic translation initiation factor 2-alpha kinase 3 (Homo sapiens), Q9NZJ5; hit rate 0.17% among 220,000; inhibition, % at 5.6 µM; CHO PERK-DD fusion, SEAP luminescence translation reporter;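 active = inhibition above the mean inhibition of all tested compounds plus 3 SD, set separately per screening campaign, cut at about 2.9% in these data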;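 also: PERK kinase domain activated by AP20187 dimerizer at 100 nM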
Target sequence (Q9NZJ5 whole entry, looked up, the tested form may be a part): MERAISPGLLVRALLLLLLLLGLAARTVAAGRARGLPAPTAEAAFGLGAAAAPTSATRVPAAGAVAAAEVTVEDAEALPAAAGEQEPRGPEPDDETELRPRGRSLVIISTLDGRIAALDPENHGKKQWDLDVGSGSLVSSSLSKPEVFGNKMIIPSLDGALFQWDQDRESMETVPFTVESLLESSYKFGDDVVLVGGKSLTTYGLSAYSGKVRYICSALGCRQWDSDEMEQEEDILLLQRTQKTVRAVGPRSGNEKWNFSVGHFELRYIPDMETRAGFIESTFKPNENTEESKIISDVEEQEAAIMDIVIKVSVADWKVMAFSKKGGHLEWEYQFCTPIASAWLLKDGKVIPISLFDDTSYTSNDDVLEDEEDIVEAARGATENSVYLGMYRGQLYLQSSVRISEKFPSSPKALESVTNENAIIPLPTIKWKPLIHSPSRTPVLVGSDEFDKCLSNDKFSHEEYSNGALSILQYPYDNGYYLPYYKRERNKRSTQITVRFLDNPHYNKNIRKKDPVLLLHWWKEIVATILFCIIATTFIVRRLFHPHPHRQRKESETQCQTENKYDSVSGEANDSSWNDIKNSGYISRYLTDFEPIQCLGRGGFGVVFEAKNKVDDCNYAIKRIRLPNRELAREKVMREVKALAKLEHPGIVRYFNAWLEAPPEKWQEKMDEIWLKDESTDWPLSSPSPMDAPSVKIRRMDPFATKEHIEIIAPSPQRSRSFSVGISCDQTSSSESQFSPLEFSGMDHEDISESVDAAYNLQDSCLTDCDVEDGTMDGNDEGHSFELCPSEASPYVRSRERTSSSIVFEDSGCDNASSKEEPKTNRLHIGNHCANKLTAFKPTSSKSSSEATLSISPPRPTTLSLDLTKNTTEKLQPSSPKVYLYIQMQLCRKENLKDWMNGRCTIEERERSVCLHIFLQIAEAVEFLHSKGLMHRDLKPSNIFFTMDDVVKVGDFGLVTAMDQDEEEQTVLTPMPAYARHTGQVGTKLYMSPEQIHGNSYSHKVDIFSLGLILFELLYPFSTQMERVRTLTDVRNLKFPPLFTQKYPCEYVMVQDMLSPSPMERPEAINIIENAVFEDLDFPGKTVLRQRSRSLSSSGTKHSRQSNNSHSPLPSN
Insulin prom inh: inhibitors of insulin promoter-driven GFP, primary screen, imaging, TRM-6 cells (human fetal islet line), eGFP reporter, cell count | inhibition, % at 2 µM | AID 1273, 2008 | hit rate 0.9% among 130,000 | reporter expression induced with tamoxifen;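 active = inhibition above the mean plus 3 SD, with well images judged a real hit on visual review, cut at about 60% in these data, passing the limit was not always enough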
Autophagy mod: autophagy modulators in MEF cells, primary screen, imaging, high-content, MEF GFP-LC3; MEF GFP-LC3 puncta imaging; test concentration mostly 10 µM; calls only at 10 µM (by protocol); hit rate 0.98% among 190,000; AID 463193, 2010;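 active = percentage of spot-positive cells more than 3 SD above its plate mean, without a fluorescence outlier flag or 80% toxicity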
Dynein cargo inh: inhibitors of GR-EGFP nuclear translocation, primary screen, dynein cargo transport inhibitor project, imaging, high-content, 3617.4 mouse cells; hit rate 0.47% among 220,000; AID 1381, 2008; test concentration mostly 20 µM; stimulated with dexamethasone, 1 µM; stronger effect = lower value; z-score, hits read low;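 active = plate z-score of nuclear minus cytoplasmic receptor signal below a set negative limit, without overly bright fluorescence or cell loss, cut at about -3.5 in these data, passing the limit was not always enough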;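 also: z-score of nuclear minus cytoplasmic ring GR-EGFP intensity difference per well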
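Also added – dexamethasone, 1.0 µM final · Buffer or medium – tet-free, stripped-serum medium · Schedule – induction 48 h, compound 1 h, agonist 30 min · Detection – formaldehyde fixation, Hoechst nuclear stain, 10x automated fluorescence imaging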
Each line names hits and unclear results; the compound was inactive in the other large screens. Only some compounds are listed: those with a hit (about 2.1% of all), similar ones and a draw of the others.

COc1cccc(/C=N/NC(=O)C(=O)N2CCCC2)c1OC	PERK inh 3.1 (no result: Insulin prom inh)
Cc1c(Nc2nc3ccccc3nc2NS(=O)(=O)c2ccccc2)c(=O)n(-c2ccccc2)n1C	Autophagy mod active (no result: Insulin prom inh)
O=C(O)C1C2CCC(O2)C1C(=O)NCc1ccc(Cl)cc1 (stereo not given)	Insulin prom inh 62
COc1ccc(-c2csc(NC(=S)NC(=O)c3ccco3)n2)cc1	Autophagy mod active
CCN(CC)CCCNc1oc(-c2cccc(Cl)c2)nc1C#N	Autophagy mod active
COc1ccc(S(=O)(=O)NCc2ccc(C(=O)N3CCc4ccccc4C3)cc2)cc1	none
Cc1c(C(=O)Nc2ccc(Cl)cc2)c2ccccn2c1C(=O)c1ccc(F)cc1	Autophagy mod active
Cc1ccc(S(=O)(=O)N2CCN(c3ccccc3)CC2)cc1C(N)=O	none
Cc1ccnc(NC(=O)c2ccc(N3C(=O)CCC3=O)cc2)c1	none
FC(F)(F)c1cccc(Oc2ccc3c(C(F)(F)F)cc(C(F)(F)F)nc3n2)c1	PERK inh 3.7 (no result: Ins promoter up)
Nc1c(C(=O)NCc2ccccc2)c2nc3ccccc3nc2n1CCCN1CCOCC1	Autophagy mod active
COc1ccc(C(=O)N2CCC(n3nnc4cc(F)ccc43)CC2)cc1OC	Autophagy mod active (no result: Insulin prom inh)
COc1cccc(N(C(=O)c2ccco2)C(C(=O)NC2CCCC2)c2cccnc2)c1 (stereo not given)	none (no result: Insulin prom inh)
CC(C)(C)C1=CC=C(C(C)(C)C)C(=O)C1=O	Dynein cargo inh -3.7 (no result: Insulin prom inh, Autophagy mod)
CCCCn1c(O)c(/C=C/C=C/C=Nc2ccccc2)sc1=S	Ins promoter up 4.72
CN(C)CCCN(C(=O)COc1ccccc1)c1nc2ccc(F)cc2s1	none (no result: Insulin prom inh)
Cn1c(SCC(=O)O)nnc1C1CCCCC1	Insulin prom inh 83
CCOCCCNc1nc2c(C)cccn2c(=O)c1/C=C1\SC(=S)N(C(C)CC)C1=O (stereo not given)	none (no result: Ins promoter up, Insulin prom inh, Autophagy mod)
CCSc1nc2ccccc2n1C(=O)/C=C/c1ccc(OC)c(OC)c1	none (no result: Ins promoter up)
Cn1c(Cc2ccccc2)nnc1SCc1ccc(C(=O)O)cc1	Insulin prom inh 75
CCOC(=O)c1oc2ccc(/C=N/O)c(Cl)c2c1C	none (no result: Insulin prom inh)
COc1ccccc1N1CCN(S(=O)(=O)c2ccccc2)CC1	none
CCCn1nnc(NC(=O)COc2ccc(Cl)cc2)n1	none
CCSc1nnc(-c2ccc(Cl)cc2)c2ccccc12	none
COC(=O)c1cn(NC(=O)C2CCCO2)c(=O)c2ccccc12 (stereo not given)	Autophagy mod active
CNc1ccc(Br)cc(C(=O)/C=C/c2ccc(OC)cc2)c1=O	none
CC(C)OC(=O)/C(=C\c1cccnc1)NC(=O)c1ccccc1	Autophagy mod active (no result: Insulin prom inh)
COc1ccc(-c2[nH]ncc2/C=C(\C#N)C(=O)NC2CC2)cc1	Insulin prom inh 73
COc1ccc(CCNC(=O)C(=O)Nc2ccc3c(c2)OCO3)cc1OC	none
N/C(=N\c1nc(CSc2ccc(Cl)cc2)cc(=O)[nH]1)Nc1cccc2ccccc12	Autophagy mod active (no result: Ins promoter up)
COc1ccccc1Nc1nc(N)nc(CSC(=S)N2CCCCC2)n1	none (no result: Insulin prom inh, Autophagy mod)
O=c1c2ccccc2nc(SCc2ccncc2)n1CC1CCCO1 (stereo not given)	none
COc1ccc(S(=O)(=O)c2ccc(OC)cc2)cc1	none
Cn1cc(Cl)c(C(=O)NC(=S)Nc2sc3c(c2C#N)CCCCC3)n1	Autophagy mod active
CC(C)(C)c1ccc(NC(=O)Cn2cnc3cc([N+](=O)[O-])ccc3c2=O)cc1	Autophagy mod active (no result: Insulin prom inh)
CC(C)C(=O)Nc1ccc([N+](=O)[O-])c(C(F)(F)F)c1	Insulin prom inh 87
CSc1ncc(Cl)c(C(=O)Nc2sc3c(c2C(=O)NCc2ccco2)CCCC3)n1	Autophagy mod active
N#C/C(=C\c1cccc([N+](=O)[O-])c1)C(=O)NCc1cccnc1	none
COc1cccc(C(=O)Nc2ccccc2C(=O)N2CCCC2)c1	Ins promoter up 3.3
CCc1ccc(OCC(=O)N(C)C)c(Br)c1	Autophagy mod active
Cn1cc(C(N)=O)c2ccccc21	none (no result: Insulin prom inh)
CCn1c2ccccc2c2cc(CNCc3ccc(OC)cc3OC)ccc21	Autophagy mod active (no result: Insulin prom inh)
O=C(NCCOC(=O)c1ccc(Cl)cc1)c1cccnc1	none
Cc1ccc(-c2nc3ncccn3c2Nc2ccc3c(c2)OCCO3)cc1	none
Nc1nc2c(s1)CCc1c-2cnn1-c1ccccc1	Dynein cargo inh -6.01
CC(=C\c1ccccc1)/C=C1/SC(=S)N(CCC(=O)Nc2ccccn2)C1=O	Autophagy mod active
S=c1nc[nH]c2c1ncn2C1CCCC1	none (no result: Insulin prom inh, Autophagy mod)
Cc1ccc(-c2nnn(CC(=O)N(C)C3CCCCC3)n2)o1	Insulin prom inh 74
Nc1[nH]nc2nc3ccccc3cc12	none
CCOc1ccc(NC(=O)c2nsc(Cl)c2Cl)cc1	Autophagy mod active (no result: Insulin prom inh)
Cc1cccc(C(=O)N2CCC(n3nnc4cc(F)ccc43)CC2)c1	none
O=C(OCC(=O)N1CCCc2ccccc21)c1ccc(Cl)nc1	Insulin prom inh 80
CC(=O)N1CCc2cc(S(=O)(=O)NCCC(=O)N3CCN(Cc4ccccc4)CC3)ccc21	Autophagy mod active
Cc1cccc(NC(=O)CCN2C(=O)c3ccccc3C2=O)n1	Autophagy mod active (no result: Ins promoter up)
CN(C)C(=O)C(CCN1CCC(O)(c2ccc(Cl)cc2)CC1)(c1ccccc1)c1ccccc1	Autophagy mod active (no result: Ins promoter up)
CCN(CC)CC(=O)n1c2c(c3ccccc31)CCCC2	none
CCOC(=O)Cn1c2ccc(OC)cc2c2nc3ccccc3nc21	Autophagy mod active
CC(=O)C1=C(C)NC(SCC(=O)c2ccc(C)cc2)=C(C#N)C1c1ccco1 (stereo not given)	Autophagy mod active
Cc1ccsc1C(=O)C1CCCN(Cc2cc(F)ccc2-n2cccn2)C1 (stereo not given)	none (no result: Insulin prom inh)
O=C(Cn1nc2n(c1=O)-c1ccccc1SC2)N/N=C/c1cccnc1	none (no result: Insulin prom inh, Autophagy mod)
Cc1cccc(OCCN2CSC(=S)N(C)C2)c1	Autophagy mod active (no result: Insulin prom inh)
COc1ccc(C(=O)N2CCN(Cc3nc(CC4CC4)no3)CC2)cc1	none (no result: Insulin prom inh)
O=C(COc1ncnc2ccccc12)c1ccc(Cl)cc1	none (no result: Insulin prom inh)
C=CCNc1nc(Cl)nc(Nc2ccc(OCC)cc2)n1	none
CN(C)c1cc[n+](CC(=O)Nc2ccc(OC(F)F)cc2)cc1	none (no result: Insulin prom inh, Autophagy mod)
